# Measurements: ChEMBL document CHEMBL3286310, “Synthesis and biological evaluation of novel N-aryl maleimide derivatives clubbed with α-hydroxyphosphonates” (2014)
# Tests used:
# Format in all cases: functional
# Escherichia coli [1] = experiment: Antimicrobial activity against Escherichia coli ATCC 25922 at 100 ug/disc after 24 hrs by agar cup plate method; settings: ATCC 25922, 24 h, read-out: DIZ
# How it was run: (§1)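 Agar cup plate diffusion with bacterial inocula reseeded in Mueller-Hinton broth for 24 h at 37 °C. Compounds diluted in DMF, with DMF alone as control and streptomycin as standard. Inhibition-zone diameter read by caliper, each zone measured three times and averaged.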
# Escherichia coli [2] = experiment: Antimicrobial activity against Escherichia coli ATCC 25922 after 24 hrs by NCCLS M7-A5 method; settings: ATCC 25922, 24 h
# How it was run: (§2)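 MIC by agar dilution on Mueller-Hinton agar plates, following NCCLS M7-A5. MIC was taken as the lowest concentration with no visible growth after 24 h incubation at 37 °C.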
# Bacillus subtilis [3] = experiment: Antimicrobial activity against Bacillus subtilis NCIM 2250 after 24 hrs by NCCLS M7-A5 method; settings: NCIM 2250, 24 h; how it was run: as §2
# Bacillus subtilis [4] = experiment: Antimicrobial activity against Bacillus subtilis NCIM 2250 at 100 ug/disc after 24 hrs by agar cup plate method; settings: NCIM 2250, 24 h, read-out: DIZ; how it was run: as §1
# Candida tropicalis [5] = experiment: Antimicrobial activity against Candida tropicalis MTCC 184 after 24 hrs by NCCLS M7-A5 method; settings: MTCC 184, 24 h; how it was run: as §2
# Aspergillus niger [6] = experiment: Antimicrobial activity against Aspergillus niger MCIM 545 at 100 ug/disc after 48 hrs by agar cup plate method; settings: MCIM 545, 48 h, read-out: DIZ
# How it was run: (§3)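 Agar cup plate diffusion with fungal inocula reseeded in Czapek Dox broth for 48 h at 25 °C. Compounds diluted in DMF, with DMF alone as control and griseofulvin as standard. Inhibition-zone diameter read by caliper, each zone measured three times and averaged.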
# Aspergillus clavatus [7] = experiment: Antimicrobial activity against Aspergillus clavatus MTCC 1323 at 100 ug/disc after 48 hrs by agar cup plate method; settings: MTCC 1323, 48 h, read-out: DIZ; how it was run: as §3
# Aspergillus clavatus [8] = experiment: Antimicrobial activity against Aspergillus clavatus MTCC 1323 after 24 hrs by NCCLS M7-A5 method; settings: MTCC 1323, 24 h; how it was run: as §2
# Aspergillus niger [9] = experiment: Antimicrobial activity against Aspergillus niger MCIM 545 after 24 hrs by NCCLS M7-A5 method; settings: MCIM 545, 24 h; how it was run: as §2
# Candida albicans [10] = experiment: Antimicrobial activity against Candida albicans MTCC 277 after 24 hrs by NCCLS M7-A5 method; settings: MTCC 277, 24 h; how it was run: as §2
# Candida tropicalis [11] = experiment: Antimicrobial activity against Candida tropicalis MTCC 184 at 100 ug/disc after 48 hrs by agar cup plate method; settings: MTCC 184, 48 h, read-out: DIZ; how it was run: as §3
# Candida albicans [12] = experiment: Antimicrobial activity against Candida albicans MTCC 277 at 100 ug/disc after 48 hrs by agar cup plate method; settings: MTCC 277, 48 h, read-out: DIZ; how it was run: as §3
Structure (SMILES),zone of inhibition at 100 µg/disc (Escherichia coli [1]) [mm],MIC (Escherichia coli [2]) [µg/mL],MIC (Bacillus subtilis [3]) [µg/mL],zone of inhibition at 100 µg/disc (Bacillus subtilis [4]) [mm],MIC (Candida tropicalis [5]) [µg/mL],zone of inhibition at 100 µg/disc (Aspergillus niger [6]) [mm],zone of inhibition at 100 µg/disc (Aspergillus clavatus [7]) [mm],MIC (Aspergillus clavatus [8]) [µg/mL],MIC (Aspergillus niger [9]) [µg/mL],MIC (Candida albicans [10]) [µg/mL],zone of inhibition at 100 µg/disc (Candida tropicalis [11]) [mm],zone of inhibition at 100 µg/disc (Candida albicans [12]) [mm]
CN[C@@H]1[C@H](O[C@H]2[C@H](O[C@H]3[C@H](O)[C@@H](O)[C@H](N=C(N)N)[C@@H](O)[C@@H]3N=C(N)N)O[C@@H](C)[C@]2(O)C=O)O[C@@H](CO)[C@H](O)[C@H]1O [STREPTOMYCIN],16.4,5,5,16.2,–,–,–,–,–,–,–,–
COC1=CC(=O)C[C@@H](C)[C@]12Oc1c(Cl)c(OC)cc(OC)c1C2=O [GRISEOFULVIN],–,–,–,–,5,16.9,17.6,5,5,5,17.3,16.8
CCOP(=O)(OCC)C(O)C1=C(N(C)C)C(=O)N(c2ccc(Cl)cc2)C1=O (stereo unspecified),13.4,25,–,–,25,15.8,–,–,20,–,15.9,–
CCOP(=O)(OCC)C(O)C1=C(N(C)C)C(=O)N(c2cccc(Cl)c2)C1=O (stereo unspecified),13.5,20,10,15.8,10,13.6,16.2,20,25,10,17.1,16.6
CCOP(=O)(OCC)C(O)C1=C(N(C)C)C(=O)N(c2ccccc2)C1=O (stereo unspecified),13.2,20,25,13.4,20,–,16.3,20,–,–,16.1,–
CCOP(=O)(OCC)C(O)C1=C(N(C)C)C(=O)N(c2cccc(C(F)(F)F)c2)C1=O (stereo unspecified),15.7,10,15,15.4,10,16.6,17.4,10,15,20,17.2,15.2
CCOP(=O)(OCC)C(O)C1=C(N(C)C)C(=O)N(c2ccc(Br)cc2)C1=O (stereo unspecified),13.1,25,20,15.1,15,15.5,16.4,20,20,25,16.8,13.8
CCOP(=O)(OCC)C(O)C1=C(N(C)C)C(=O)N(c2ccc(F)cc2)C1=O (stereo unspecified),15.8,10,10,15.6,15,16.4,17.3,10,15,15,16.7,16.5
CCOP(=O)(OCC)C(O)C1=C(N(C)C)C(=O)N(c2ccccc2Cl)C1=O (stereo unspecified),15.4,15,20,13.6,20,16.6,16.8,15,15,20,16.2,15.1
